Compound activity from PubChem BioAssay.
SIAE primary = human SIAE inhibitors, primary screen, biochemical, fluorescence polarization, FP-Rh probe, 1536-well HTS; 370,000 tested, 0.69% active; SIAE FP-Rh probe binding; inhibition, % at 9.66 µM; AID 1053197, 2014;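 active = inhibition above a cutoff: mean of compounds within the control limits plus 3 SD of those, cut at about 17% in these data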;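 note: 0% = plate median of compound wells and 100% = probe without SIAE protein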
mABHD4 FP = ABHD4 inhibitors, primary screen, biochemical, fluorescence polarization, mouse; inhibition, % at 8.92 µM; purified mABHD4, FP-Rh probe fluorescence polarization; 370,000 tested, 0.54% active; (Lyso)-N-acylphosphatidylethanolamine lipase (Mus musculus), Q8VD66;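 active = inhibition exceeding the mean over every tested compound plus 3 SD, cut at about 30% in these data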;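 note: 0% = plate median of compound wells and 100% = S159A mutant with DMSO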
Target sequence (Q8VD66 whole entry, looked up): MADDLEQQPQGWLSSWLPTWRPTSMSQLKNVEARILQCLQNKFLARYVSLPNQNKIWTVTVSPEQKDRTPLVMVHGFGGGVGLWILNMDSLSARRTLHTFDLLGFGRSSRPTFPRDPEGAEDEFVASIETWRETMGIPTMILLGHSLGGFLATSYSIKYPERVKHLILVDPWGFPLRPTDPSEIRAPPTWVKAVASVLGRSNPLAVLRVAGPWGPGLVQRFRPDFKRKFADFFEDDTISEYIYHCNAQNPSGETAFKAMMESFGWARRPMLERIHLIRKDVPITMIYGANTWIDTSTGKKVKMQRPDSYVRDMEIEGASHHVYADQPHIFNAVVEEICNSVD
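Assay system: wild-type mouse ABHD4 protein; compound: single nominal dose of 8.92 µM, 0.89% DMSO final; schedule: 45 min + 60 min at 25 °C; measured by: FP readout, ex 525 nm / em 598 nm; evaluation: % inhibition of FP-Rh probe binding versus controls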
PRMT1 inh = PRMT1 methyltransferase inhibitors, primary screen, biochemical, fluorescence polarization | 370,000 tested, 1.3% active | recombinant PRMT1, activity-based probe fluorescence polarization | Protein arginine N-methyltransferase 1 (Homo sapiens), Q99873 | inhibition, % at 2.79 µM | AID 652257, 2013;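 active = inhibition above about 21% made by adding two undisclosed values, limit read from the data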
HTRA1 inhibitor = HTRA1 serine protease inhibitors, primary screen, biochemical, fluorescence polarization, HTS. inhibition, % at 5.96 µM. 340,000 tested, 0.5% active. AID 504803, 2011. recombinant HTRA1, FP-rhodamine activity-based probe. Q92743; in the data active = inhibition above about 36%;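 note: 0% = enzyme with DMSO and 100% = wells lacking enzyme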
JMJD2C inh = inhibitors of GASC-1 histone demethylase, primary screen, biochemical, fluorescence, DELFIA europium. Lysine-specific demethylase 4C (Homo sapiens), Q9H3R0. GST-JMJD2C(1-420) H3K9me3 demethylation. inhibition, % at 2.35 µM. 330,000 tested, 0.069% active. AID 2099, 2009;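 active = more than half of a compound's replicate wells show inhibition beyond 50%, single wells judged on their own value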;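 note: signal counts dimethyl H3K9 product captured on neutravidin plate; 0% = median of DMSO wells and 100% = 0.3 times that DMSO median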
PRMT1 inh conf = PRMT1 methyltransferase inhibitors, confirmation, biochemical, fluorescence polarization, triplicate | shares compounds with PRMT1 inh | recombinant His-PRMT1, activity-based probe fluorescence polarization | inhibition, % at 2.79 µM | 3,300 tested, 42% active | AID 687036, 2013;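 active = mean inhibition across replicates above the hit cutoff derived for the earlier primary screen, cut at about 22% in these data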
The depositor's hits bear a star; nt = no result shown. An excerpt weighted towards active compounds, which were near 2.4% of everything screened.

SMILES	SIAE primary	mABHD4 FP	PRMT1 inh	HTRA1 inhibitor	JMJD2C inh	PRMT1 inh conf
Fc1ccc(-c2n[nH]c(=S)n2/N=C/c2c[nH]c3ccccc23)cc1	-1.2	0.5	30.9*	-6.8	-10.7	22.4*
NNc1cc([N+](=O)[O-])cc2c1C(=O)N(Cc1ccccc1)S2=O (stereo not drawn)	3.5	14.9	25.9*	20.3	7.2	2.7
Cc1ccc2nc(-c3ccc(NC(=O)CSc4nnc(-c5cccc(Cl)c5)n4Cc4ccco4)cc3)sc2c1	-76.5	-65.0	47.1*	nt	nt	12.5
Cc1cc(C)c2c(=O)n(CC(=O)Nc3ccc(Cl)cc3)sc2n1	9.5	11.1	91.5*	1.7	45.4	83.6*
S=c1nc(C23CC4CC(CC(C4)C2)C3)[nH][nH]1	-1.1	1.0	33.6*	-0.4	-14.7	8.8
CC(=O)N=c1sc2ccccc2n1C	-3.7	4.5	-1.6	-0.7	5.3	nt
Cc1ccc(-c2nnc(SCC(=O)Nc3ccc(-c4nc5ccc(C)cc5s4)cc3)n2Cc2ccco2)cc1	-18.6	-21.2	34.0*	nt	nt	21.5*
C/C(C/C(C)=C1/SC(=S)NC1=O)=C1\SC(=S)NC1=O	-28.0	14.5	40.2*	-10.8	nt	24.2*
Cc1sc(NC(=O)c2sc3nc4c(C)cccc4cc3c2N)c(C#N)c1C	-13.8	-15.6	31.1*	-4.6	-0.3	0.2
O=C(CSC1=NCCS1)Nc1nc2c(s1)CCCC2	4.8	-6.5	26.3*	-8.0	11.2	32.1*
CCCc1nc2cc(C)c(Br)c(C)n2c1Cc1ccccc1OC	1.0	2.0	4.2	nt	nt	nt
CC(=O)NC(c1ccccc1)c1nc(-c2csc3ccccc23)cs1 (stereo not drawn)	-0.5	-21.0	-0.6	nt	nt	nt
Nc1nc(N)c2[nH]c(=S)[nH]c2n1	8.8	1.4	53.6*	-0.6	nt	8.9
COC(=O)[C@]12C[C@H](CC(=O)NCC3CCCCC3)C(=O)N(Cc3cccc4ccccc34)C1=C[C@H](C(C)C)O[C@@H]2C1CC1	0.4	-3.4	4.0	nt	nt	nt
COc1ccc(C2SCCN2C(=S)Nc2cccc(Cl)c2)cc1 (stereo not drawn)	-19.4	-9.1	79.7*	-16.2	151.1	2.0
CCN(CC(=O)NCc1cccs1)C(=O)c1ccc(C)o1	-2.4	-1.3	-2.2	1.2	-2.4	nt
Cc1ccc(NCCC(=O)c2cccc([N+](=O)[O-])c2)cc1	6.9	5.4	33.2*	-4.5	24.6	53.9*
O=C(Nn1c(O)c(C=C2N=c3ccccc3=N2)sc1=S)c1ccccc1Cl	-10.2	-3.1	36.8*	1.2	-20.3	1.8
O=C(N/N=C\c1ccc(Cl)s1)c1ccc(Cn2cccn2)o1	12.2	1.4	-0.4	7.8	-31.1	nt
O=C(NCc1ccccc1)[C@H]1CCCN1C(=O)[C@H]1CCCN1C(=O)c1ccc(F)c(C(F)(F)F)c1	0.7	3.6	0.3	nt	nt	nt
CCCCCCCCCCOC(=O)Cn1c(COc2ccc(OC)cc2)[n+](C)c2ccccc21	nt	nt	nt	17.7	-14.4	nt
CC(C)[C@H](Nc1ccc(C(F)(F)F)cc1[N+](=O)[O-])C(=O)O	-3.0	-3.0	0.0	2.0	-11.7	nt
COc1ccc(-n2ccnc(SCC(=O)NCc3ccccc3Cl)c2=O)cc1	9.3	8.3	88.2*	3.8	12.3	13.9
Cc1ccc(S(=O)(=O)/N=S(/c2ccccc2)C(C)C)cc1 (stereo not drawn)	6.3	-3.5	35.2*	4.1	4.7	70.0*
O=C1C=CC(=O)N1CCCCCCN1C(=O)C=CC1=O	9.2	5.2	93.2*	nt	3.5	90.1*
SMILES	SIAE primary	mABHD4 FP	PRMT1 inh	HTRA1 inhibitor	JMJD2C inh	PRMT1 inh conf
CCOC(=O)[C@]12CCCC=C1N(Cc1ccc(OC)cc1)C(=O)[C@@H]2CC(=O)N1CCN(C(=O)C2CC2)CC1	6.3	0.9	0.7	nt	nt	nt
Cc1cccc(Cn2c(C(=O)OC(C)C)cc3c2ccn3C)c1	2.3	15.2	36.0*	-2.5	-34.1	3.4
COc1ccc(-c2cn(-c3ccc(C)c(Cl)c3)c(=S)[nH]2)cc1OC	-0.2	5.7	7.0	3.2	-5.6	nt
CC(=O)Nc1c(O)nc(SCC(=O)Nc2ccc(C(C)=O)cc2)[nH]c1=O	-1.0	-2.6	59.3*	-0.6	-10.2	19.4
NC(=NCc1ccccc1)NC(=O)OCc1ccccc1	0.3	-2.4	0.1	nt	nt	nt
Nc1ncnc2c1ncn2[C@@H]1O[C@H](C(=O)NS(=O)(=O)c2cccc(F)c2)[C@@H](O)[C@H]1O	-3.5	-8.8	5.9	nt	nt	nt
COc1cccc(N2CCN(C(=O)CSc3nc4ncccc4[nH]3)CC2)c1	4.4	5.7	-2.4	nt	nt	nt
CCCNC(=O)C1(C)CCN(Cc2ccc(-c3ccccc3)o2)C1 (stereo not drawn)	4.7	-4.2	7.3	nt	nt	nt
O=S(=O)(NCC(c1ccccc1)N1CCC(O)CC1)c1ccc(Cl)cc1 (stereo not drawn)	-2.3	-0.3	0.6	0.9	-3.3	nt
Clc1ccc(-n2nnc(-c3nccs3)n2)cc1Cl	-9.2	7.9	37.9*	0.9	16.6	24.2*
COC(=O)C[C@H]1CC[C@@H]2[C@H](COc3ccc(NC(=O)c4cnccn4)cc3C(=O)N2C)O1	8.8	3.7	-1.2	nt	nt	nt
CCCCCCCCN1C(=O)[C@H](CC(=O)N2CCCCC2)C[C@@]2(C(=O)OC)CCCCC=C12	-1.4	4.2	6.9	nt	nt	nt
O=C(C1=NN[C@@H]2C(=O)N(c3cccc(F)c3)C(=O)[C@H]12)c1cnccn1	3.3	-6.3	35.8*	nt	-1.3	14.2
Cc1cc(C)c2c(=O)n(CC(=O)Nc3cccc(F)c3)sc2n1	5.8	8.7	90.1*	-0.6	-7.4	83.8*
Cc1ccccc1C(=O)OCC(=O)N(C)c1c(N)n(Cc2ccccc2)c(=O)[nH]c1=O	0.0	1.2	-2.0	-4.0	3.0	nt
Nn1c(SCC(=O)Nc2ccc(S(=O)(=O)Nc3nccs3)cc2)nnc1-c1ccco1	2.1	4.8	-0.8	nt	nt	nt
CC(C)n1nnnc1C1(C)CCCCC(=O)N1Cc1cccc(C(F)(F)F)c1 (stereo not drawn)	0.0	-7.1	-1.3	nt	nt	nt
COc1ccccc1NC(=O)OCCN1CCCC12CCC(c1ccccc1)CC2 (stereo not drawn)	1.0	-0.2	7.1	nt	nt	nt
COc1ccccc1NC(=O)C1=C(C)Nc2nc(-c3cccnc3)nn2C1c1ccccn1 (stereo not drawn)	-3.8	-4.3	-4.8	2.6	nt	nt
CC(=O)c1ccc(OC(=O)CCc2nc3ccccc3s2)cc1	6.7	2.1	74.8*	nt	3.3	27.2*
CC(=O)Nc1cccc(C(=O)/C=C/c2ccc(/C=C/C(=O)c3cccc(NC(C)=O)c3)cc2)c1	-11.7	-3.1	0.8	nt	6.8	nt
